For assay [1], the system named is Rattus norvegicus. As to the kind of experiment: Efficiency of chelation measured as net iron excretion/total iron-binding capacity of 300 umol/kg compound administered po in rats. It is filed as functional. The gist of the method:
(§1)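 Bile duct-cannulated male Sprague-Dawley rats (~450 g), anesthetized with sodium pentobarbital 55 mg/kg ip. Chelator given po or sc in 40% Cremophor RH-40/water. Bile collected every 3 h for 24 h, urine at 24 h; iron by flame AA. Net excretion is treated minus control. Theoretical output assumes 1:1 or 2:1 ligand/iron by denticity. n = 4; mean ± SEM.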

In assay [2] the test system is Monkey. As to the kind of experiment: Efficiency of chelation measured as net iron excretion/total iron-binding capacity of 300 umol/kg compound administered po in monkeys. It is filed as functional, Cercopithecidae.
Assay [3] relates to Monkey. Put plainly: Efficiency of chelation measured as net iron excretion/total iron-binding capacity of 300 umol/kg compound administered sc in monkeys. It is filed as functional, Cercopithecidae. The gist of the method: (§2)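 Cebus apella monkeys iron-overloaded with iv iron dextran (~500 mg Fe/kg), rested ≥60 days. Dosed sc as aqueous suspension or sodium salt solution (DFO in sterile H2O, 1 mL/kg). Feces and urine collected at 24 h intervals from 4 days pre-dose to 5 days post-dose; iron by flame AA. Efficiency is 2-day post-dose iron minus 4-day baseline mean, divided by theoretical output. n = 4; mean ± SEM.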

For assay [4], the system named is Monkey. As to the kind of experiment: Efficiency of chelation measured as net iron excretion/total iron-binding capacity of 150 umol/kg compound administered sc in monkeys. It is filed as functional, Cercopithecidae. The gist of the method:
as §2

Assay [5] has as its system Rattus norvegicus. As to the kind of experiment: Efficiency of chelation measured as net iron excretion/total iron-binding capacity of 300 umol/kg compound administered sc in rats. It is filed as functional. The gist of the method: as §1
The subject of assay [6] is Monkey. As to the kind of experiment: Efficiency of chelation measured as net iron excretion/total iron-binding capacity of 75 umol/kg compound administered sc in monkey. It counts as functional, Cercopithecidae. The procedure, abridged: as §2
Assay [7] relates to Rattus norvegicus. Put plainly: Efficiency of chelation measured as net iron excretion/total iron-binding capacity of 150 umol/kg compound administered sc in rats. It is filed as functional. The gist of the method:
as §1

For assay [8], the system named is Monkey. Put plainly: Efficiency of chelation measured as net iron excretion/total iron-binding capacity of 150 umol/kg compound administered sc in monkey. It counts as functional, Cercopithecidae. The procedure, abridged: as §2
Assay [9] relates to Rattus norvegicus. Put plainly: Efficiency of chelation measured as net iron excretion/total iron-binding capacity of 150 umol/kg compound administered po in rats. It is filed as functional. The gist of the method: as §1
Assay [10] relates to Monkey. As to the kind of experiment: Efficiency of chelation measured as net iron excretion/total iron-binding capacity of 150 umol/kg compound administered po in monkey. It counts as functional, Cercopithecidae.

With `O=C(O)[C@H]1CSC(c2ccc(O)cc2O)=N1`, the Efficiency is 2.9% in the assay with Rattus norvegicus [1]; 5.3% in the assay on Monkey [2]; 5.3% in the assay with Monkey [3]; 5.6% in the assay with Monkey [4]; 2.1% with Rattus norvegicus [5].

As for `O=C(O)[C@H]1CSC(c2cc(CCCOCCCOCCCc3cc(C4=N[C@@H](C(=O)O)CS4)c(O)cc3O)c(O)cc2O)=N1`, the Efficiency turned out to be 3.2% with Monkey [6], 6.5% in the assay with Rattus norvegicus [7], 2.1% with Monkey [8] and 0.9% in the assay with Rattus norvegicus [9].

Turning to `CC(=O)N(O)CCCCCNC(=O)CCC(=O)N(O)CCCCCNC(=O)CCC(=O)N(O)CCCCCN` [DEFEROXAMINE], the Efficiency in the assay on Rattus norvegicus [7] turned out to be 2.8%; with Monkey [8], 5.5%; in the assay on Rattus norvegicus [9], 1.1%; in the assay on Monkey [10], 0.1%.
